pIC50, pKd: −log10 of the molar value.
Key:
[1] = Metabolic stability in athymic mouse plasma assessed as intact labeled peptide level at 3.7 MBq, iv after 2 hrs by RP-HPLC; type: ADME, organism-based
Summary of the method: (§1)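 Tumor-free athymic mice were given 131I-labeled peptide via tail vein. Plasma was collected at 2 and 4 h (n = 2 per time) and analysed by RP-HPLC on an RP-18 column with an ethanol/0.05 M sodium acetate pH 5.5 gradient at 1 mL/min; intact fraction taken as percentage of plasma radioactivity.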

[2] = Metabolic stability in athymic mouse plasma assessed as intact labeled peptide level at 3.7 MBq, iv after 4 hrs by RP-HPLC; type: ADME, organism-based; summary of the method: as §1
[3] = Lipophilicity, logD of the compound using n-octanol and phosphate-buffered saline at pH 7.4 by the shake flask method; type: physicochemical
Summary of the method: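 Shake-flask partition of the 125I-labeled peptide between n-octanol and PBS pH 7.4; logD from n = 4.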

[4] = target: T1, E3 ubiquitin-protein ligase Mdm2 (Homo sapiens, UniProt Q00987); experiment: Binding affinity to MDM2 (unknown origin)
T1 sequence (Q00987 whole entry): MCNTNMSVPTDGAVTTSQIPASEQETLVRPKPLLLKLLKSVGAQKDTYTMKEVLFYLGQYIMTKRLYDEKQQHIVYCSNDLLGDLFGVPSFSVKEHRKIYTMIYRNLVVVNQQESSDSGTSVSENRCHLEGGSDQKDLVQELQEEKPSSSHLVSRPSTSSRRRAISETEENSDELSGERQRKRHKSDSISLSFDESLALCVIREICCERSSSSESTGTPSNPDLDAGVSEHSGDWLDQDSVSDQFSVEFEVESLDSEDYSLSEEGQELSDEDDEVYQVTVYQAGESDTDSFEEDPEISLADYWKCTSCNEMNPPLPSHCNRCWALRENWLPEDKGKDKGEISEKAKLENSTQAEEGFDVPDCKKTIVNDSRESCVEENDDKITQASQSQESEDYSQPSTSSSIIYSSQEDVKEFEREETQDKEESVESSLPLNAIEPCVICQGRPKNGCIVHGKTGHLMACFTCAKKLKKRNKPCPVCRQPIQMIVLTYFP

[5] = target: T1, E3 ubiquitin-protein ligase Mdm2; experiment: Binding affinity to recombinant human MDM2 by using 5-FAM-PMDM6 by fluorescence polarization based assay

`CC(=O)NC(CCCCNC(=O)c1cccc([131I])c1)C(=O)NCCCCCC(=O)N[C@H](C(=O)N[C@@H](CO)C(=O)N[C@@H](Cc1ccccc1)C(=O)N[C@@]1(C)CCCCCC/C=C/CCC[C@@](C)(C(=O)N[C@@H](CCC(=O)O)C(=O)N[C@@H](CC(N)=O)C(=O)N[C@@H](Cc2ccccc2)C(N)=O)NC(=O)[C@H](CC(C)C)NC(=O)[C@H](CC(C)C)NC(=O)[C@H](C)NC(=O)[C@H](Cc2c[nH]c3ccccc23)NC(=O)[C@H](Cc2ccc(O)cc2)NC(=O)[C@H](CCC(=O)O)NC1=O)[C@@H](C)O` (stereo not given in full) gave a Stability [1] of 68% and a Stability [2] of 80%.

`CC(=O)NC(CCCCNC(=O)c1cccc(I)c1)C(=O)NCCCCCC(=O)N[C@H](C(=O)N[C@@H](CO)C(=O)N[C@@H](Cc1ccccc1)C(=O)N[C@@]1(C)CCCCCC/C=C/CCC[C@@](C)(C(=O)N[C@@H](CCC(=O)O)C(=O)N[C@@H](CC(N)=O)C(=O)N[C@@H](Cc2ccccc2)C(N)=O)NC(=O)[C@H](CC(C)C)NC(=O)[C@H](CC(C)C)NC(=O)[C@H](C)NC(=O)[C@H](Cc2c[nH]c3ccccc23)NC(=O)[C@H](Cc2ccc(O)cc2)NC(=O)[C@H](CCC(=O)O)NC1=O)[C@@H](C)O` (stereo not given in full) gave a logD [3] of 1.45.

Work on `CC(=O)N[C@@H](CCCCN)C(=O)NCCCCCC(=O)N[C@H](C(=O)N[C@@H](CO)C(=O)N[C@@H](Cc1ccccc1)C(=O)N[C@]1(C)CCCCCC/C=C/CCC[C@@](C)(C(=O)N[C@@H](CCC(=O)O)C(=O)N[C@@H](CC(N)=O)C(=O)N[C@@H](Cc2ccccc2)C(N)=O)NC(=O)[C@H](CC(C)C)NC(=O)[C@H](CC(C)C)NC(=O)[C@H](C)NC(=O)[C@H](Cc2c[nH]c3ccccc23)NC(=O)[C@H](Cc2ccc(O)cc2)NC(=O)[C@H](CCC(=O)O)NC1=O)[C@@H](C)O` yielded a pKd [4] of 7.82 and a pIC50 [5] of 8.55.

— ChEMBL document CHEMBL5143669, “Stapled peptides as scaffolds for developing radiotracers for intracellular targets: Preliminary evaluation of a radioiodinated MDM2-binding stapled peptide in the SJSA-1 osteosarcoma model” (Bioorg Med Chem Lett, 2022)
